In ChEMBL document CHEMBL4311977, “Design and synthesis of parthenolide and 5-fluorouracil conjugates as potential anticancer agents against drug resistant hepatocellular carcinoma” (Eur J Med Chem, 2019):
The source made the active and inactive calls. The rule behind the calls is not given here.

Key:
Bel7402/5-FU [1] = test: Induction of apoptosis in human Bel7402/5-FU cells assessed as downregulation of Bcl-2 expression at 0.5 to 5 uM incubated for 24 hrs by Western blot analysis; format: functional, cell-based
Summary of the method: (§1)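 Bel-7402/5-FU cells were seeded at 5 × 10⁵ per well and left 12 h, then treated with four concentrations (0.5, 1, 2, 5) for 24 h. Cells were PBS-washed and lysed in RIPA on ice for 30 min, then denatured at 100 °C for 5 min. Lysates went through SDS-PAGE and PVDF transfer, 5% milk blocking for 1 h at room temperature, primary antibodies, and HRP secondary for 2 h at room temperature.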

Bel7402/5-FU [2] = test: Antiproliferative activity against human Bel7402/5-FU incubated for 72 hrs by MTT assay; format: functional, cell-based
Summary of the method: (§2)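 Bel-7402 and its 5-FU-resistant subline were kept in RPMI-1640 with 10% FBS and 1% penicillin/streptomycin at 37 °C under 5% CO2. Cells were seeded at 5000 per well and left for 12 h, then exposed to a concentration series for 72 h. MTT stock (5 mg/mL) was added for 4 h and the product dissolved in DMSO. OD was read at 570 nm and IC50 obtained by curve fitting.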

Bel7402/5-FU [3] = test: Down regulation of ABCC1 expression in human Bel7402/5-FU cells incubated for 24 hrs by western blot analysis; format: functional, cell-based; summary of the method: as §1
Bel7402/5-FU [4] = test: Induction of apoptosis in human Bel7402/5-FU cells assessed as increase in apoptotic bodies incubated for 48 hrs by DAPI staining based fluorescence microscopic analysis; format: functional, cell-based
Summary of the method: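 Bel-7402/5-FU cells were seeded at 5 × 10⁵ per well and left 12 h, then exposed at three concentrations (1, 2, 5) for 48 h. Cells were washed three times in PBS and stained with DAPI for 10 min at room temperature. Nuclear morphology was scored by fluorescence microscopy.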

Bel7402/5-FU [5] = test: Induction of apoptosis in human Bel7402/5-FU assessed as apoptotic cells at 1 uM incubated for 48 hrs by annexinV-FITC/propidium iodide staining based flow cytometry (reference value: 3.37 +/- 0.47 %)
Bel7402/5-FU [6] = test: Induction of apoptosis in human Bel7402/5-FU assessed as apoptotic cells at 5 uM incubated for 48 hrs by annexinV-FITC/propidium iodide staining based flow cytometry (reference value: 3.37 +/- 0.47 %)
Bel7402/5-FU [7] = test: Down regulation of Pgp expression in human Bel7402/5-FU cells at 0.5 uM incubated for 24 hrs by flow cytometry
Bel7402/5-FU [8] = test: Induction of apoptosis in human Bel7402/5-FU assessed as necrotic cells at 5 uM incubated for 48 hrs by annexinV-FITC/propidium iodide staining based flow cytometry (reference value: 0.157 %)
Bel7402/5-FU [9] = test: Induction of apoptosis in human Bel7402/5-FU cells assessed as activation of caspase-9 at 0.5 to 5 uM incubated for 24 hrs by Western blot analysis; format: functional, cell-based; summary of the method: as §1
Bel7402/5-FU [10] = test: Induction of apoptosis in human Bel7402/5-FU cells assessed as activation of caspase-3 at 0.5 to 5 uM incubated for 24 hrs by Western blot analysis; format: functional, cell-based; summary of the method: as §1
Bel7402/5-FU [11] = test: Induction of apoptosis in human Bel7402/5-FU assessed as late apoptotic cells at 5 uM incubated for 48 hrs by annexinV-FITC/propidium iodide staining based flow cytometry (reference value: 0.945 %)
[12] = Therapeutic index, ratio of IC50 for mouse 3T3 cells to IC50 for human Bel7402/5-FU cells; format: toxicity; settings: mouse 3T3 cells versus human Bel7402/5-FU cells, read-out: TI
Bel7402/5-FU [13] = test: Induction of apoptosis in human Bel7402/5-FU assessed as early apoptotic cells at 5 uM incubated for 48 hrs by annexinV-FITC/propidium iodide staining based flow cytometry (reference value: 20.1 %)
Bel7402/5-FU [14] = test: Induction of apoptosis in human Bel7402/5-FU assessed as late apoptotic cells at 1 uM incubated for 48 hrs by annexinV-FITC/propidium iodide staining based flow cytometry (reference value: 0.268 to 0.945 %)
Bel7402/5-FU [15] = test: Induction of apoptosis in human Bel7402/5-FU cells assessed as upregulation of Bim expression at 0.5 to 5 uM incubated for 24 hrs by Western blot analysis; format: functional, cell-based; summary of the method: as §1
NIH3T3 = test: Cytotoxicity against mouse 3T3 cells; format: cell-based
Bel7402/5-FU [16] = test: Down regulation of MDR1 expression in human Bel7402/5-FU cells incubated for 24 hrs by western blot analysis; format: functional, cell-based; summary of the method: as §1
Bel7402/5-FU [17] = test: Induction of apoptosis in human Bel7402/5-FU assessed as early apoptotic cells at 1 uM incubated for 48 hrs by annexinV-FITC/propidium iodide staining based flow cytometry (reference value: 20.1 to 20.3 %)
Bel-7402 = test: Antiproliferative activity against human Bel7402 incubated for 72 hrs by MTT assay; format: functional, cell-based; settings: Bel-7402, 72 h; summary of the method: as §2
Bel7402/5-FU [18] = test: Induction of apoptosis in human Bel7402/5-FU cells assessed as increase in cytochrome C level at 0.5 to 5 uM incubated for 24 hrs by Western blot analysis; format: functional, cell-based; summary of the method: as §1
Bel7402/5-FU [19] = test: Induction of apoptosis in human Bel7402/5-FU assessed as apoptotic cells at 2.5 uM incubated for 48 hrs by annexinV-FITC/propidium iodide staining based flow cytometry (reference value: 3.37 +/- 0.47 %)
Bel7402/5-FU [20] = test: Increase in ADR intracellular accumulation in human Bel7402/5-FU cells preincubated for 24 hrs followed by adriamycin addition measured after 1 hr by flow cytometry
Bel7402/5-FU [21] = test: Induction of apoptosis in human Bel7402/5-FU assessed as necrotic cells at 2.5 uM incubated for 48 hrs by annexinV-FITC/propidium iodide staining based flow cytometry (reference value: 0.024 to 0.157 %)
Bel7402/5-FU [22] = test: Induction of apoptosis in human Bel7402/5-FU cells assessed as downregulation of Bcl-xl expression at 0.5 to 5 uM incubated for 24 hrs by Western blot analysis; format: functional, cell-based; summary of the method: as §1
Bel7402/5-FU [23] = test: Induction of apoptosis in human Bel7402/5-FU assessed as late apoptotic cells at 2.5 uM incubated for 48 hrs by annexinV-FITC/propidium iodide staining based flow cytometry (reference value: 0.268 to 0.945 %)
Bel7402/5-FU [24] = test: Down regulation of ABCG2 expression in human Bel7402/5-FU cells incubated for 24 hrs by western blot analysis; format: functional, cell-based; summary of the method: as §1

**Q.** For `C=C1C(=O)O[C@H]2[C@H]1CC/C(COC(=O)Cn1cc(F)c(=O)n(Cc3ccc(C(F)(F)F)cc3)c1=O)=C\CC[C@@]1(C)O[C@@H]21`, which Activity (Bel7402/5-FU [1]) is on record?
**A.** The Activity was “Active”.

**Q.** What about the IC50 (Bel7402/5-FU [2]) of the same compound?
**A.** Its IC50 is 2250 nM.

**Q.** And the Activity (Bel7402/5-FU [3])?
**A.** Its Activity is “Dose-dependent effect”.

**Q.** What about the Activity (Bel7402/5-FU [4]) of the same compound?
**A.** The Activity was “Dose-dependent effect”.

**Q.** What about the Activity (Bel7402/5-FU [5]) of the same compound?
**A.** Its Activity is 4.9%.

**Q.** What about the Activity (Bel7402/5-FU [6]) of the same compound?
**A.** Its Activity is 77.97%.

**Q.** And the Activity (Bel7402/5-FU [7])?
**A.** Its Activity is “Active”.

**Q.** And the Activity (Bel7402/5-FU [8])?
**A.** Its Activity is 1.49 - 1.75%.

**Q.** What about the Activity (Bel7402/5-FU [9]) of the same compound?
**A.** The Activity was “Active”.

**Q.** And the Activity (Bel7402/5-FU [10])?
**A.** The Activity was “Active”.

**Q.** What about the Activity (Bel7402/5-FU [11]) of the same compound?
**A.** Its Activity is 19.5 - 46.1%.

**Q.** What about the selectivity ratio [12] of the same compound?
**A.** Its selectivity ratio is 2.3.

**Q.** And the Activity (Bel7402/5-FU [13])?
**A.** The Activity was 18.1 - 82.7%.

**Q.** What about the Activity (Bel7402/5-FU [14]) of the same compound?
**A.** Its Activity is 0.909%.

**Q.** And the Activity (Bel7402/5-FU [15])?
**A.** Its Activity is “Active”.

**Q.** What about the IC50 (NIH3T3) of the same compound?
**A.** Its IC50 is 5200 nM.

**Q.** What about the Activity (Bel7402/5-FU [16]) of the same compound?
**A.** Its Activity is “Dose-dependent effect”.

**Q.** What about the Activity (Bel7402/5-FU [17]) of the same compound?
**A.** Its Activity is 3.5%.

**Q.** And the IC50 (Bel-7402)?
**A.** Its IC50 is 2250 nM.

**Q.** And the Activity (Bel7402/5-FU [18])?
**A.** Its Activity is “Active”.

**Q.** What about the Activity (Bel7402/5-FU [19]) of the same compound?
**A.** Its Activity is 14.43%.

**Q.** And the Activity (Bel7402/5-FU [20])?
**A.** Its Activity is “Dose-dependent effect”.

**Q.** What about the Activity (Bel7402/5-FU [21]) of the same compound?
**A.** Its Activity is 1.87%.

**Q.** And the Activity (Bel7402/5-FU [22])?
**A.** The Activity was “Active”.

**Q.** What about the Activity (Bel7402/5-FU [23]) of the same compound?
**A.** The Activity was 4.86%.

**Q.** And the Activity (Bel7402/5-FU [24])?
**A.** Its Activity is “Dose-dependent effect”.
